The source made the active and inactive calls. No cut-off for these calls is given here.
Key:
MCF7 = assay: Cytotoxicity against human MCF7 cells assessed as reduction in cell viability measured after 72 hrs by MTT assay; format: functional, cell-based; conditions: MCF7, 72 h
NAMALVA [1] = assay: Cytotoxicity against human NAMALVA cells assessed as reduction in cell viability measured after 72 hrs by MTT assay; format: functional, cell-based
Jurkat [2] = assay: Cytotoxicity against human Jurkat cells assessed as reduction in cell viability measured after 72 hrs by MTT assay; format: functional, cell-based
HCT-116 = assay: Cytotoxicity against human HCT-116 cells assessed as reduction in cell viability measured after 72 hrs by MTT assay; format: functional, cell-based; conditions: HCT-116, 72 h
[3] = Cytotoxicity against human HS5 cells assessed as reduction in cell viability measured after 72 hrs by MTT assay; format: ADME, cell-based; conditions: HS5, 72 h
Jurkat [4] = assay: Cytotoxicity against human Jurkat cells assessed as reduction in cell viability measured after 48 hrs MTT assay; format: functional, cell-based
Jurkat [5] = assay: Cytotoxicity against human Jurkat cells assessed as reduction in cell viability measured after 24 hrs MTT assay; format: functional, cell-based
[6] = Selectivity ratio of IC50 for human HCT-116 cells to IC50 for human NAMALVA cells; format: functional
[7] = target: T1, Protein deacetylase HDAC6 (Homo sapiens) (UniProt Q9UBN7); assay: Inhibition of HDAC6 in human Jurkat cells assessed as increase in acetylated alpha-tubulin expression at IC50 measured after 48 hrs by Western blot analysis; format: cell-based
T1 sequence (whole entry): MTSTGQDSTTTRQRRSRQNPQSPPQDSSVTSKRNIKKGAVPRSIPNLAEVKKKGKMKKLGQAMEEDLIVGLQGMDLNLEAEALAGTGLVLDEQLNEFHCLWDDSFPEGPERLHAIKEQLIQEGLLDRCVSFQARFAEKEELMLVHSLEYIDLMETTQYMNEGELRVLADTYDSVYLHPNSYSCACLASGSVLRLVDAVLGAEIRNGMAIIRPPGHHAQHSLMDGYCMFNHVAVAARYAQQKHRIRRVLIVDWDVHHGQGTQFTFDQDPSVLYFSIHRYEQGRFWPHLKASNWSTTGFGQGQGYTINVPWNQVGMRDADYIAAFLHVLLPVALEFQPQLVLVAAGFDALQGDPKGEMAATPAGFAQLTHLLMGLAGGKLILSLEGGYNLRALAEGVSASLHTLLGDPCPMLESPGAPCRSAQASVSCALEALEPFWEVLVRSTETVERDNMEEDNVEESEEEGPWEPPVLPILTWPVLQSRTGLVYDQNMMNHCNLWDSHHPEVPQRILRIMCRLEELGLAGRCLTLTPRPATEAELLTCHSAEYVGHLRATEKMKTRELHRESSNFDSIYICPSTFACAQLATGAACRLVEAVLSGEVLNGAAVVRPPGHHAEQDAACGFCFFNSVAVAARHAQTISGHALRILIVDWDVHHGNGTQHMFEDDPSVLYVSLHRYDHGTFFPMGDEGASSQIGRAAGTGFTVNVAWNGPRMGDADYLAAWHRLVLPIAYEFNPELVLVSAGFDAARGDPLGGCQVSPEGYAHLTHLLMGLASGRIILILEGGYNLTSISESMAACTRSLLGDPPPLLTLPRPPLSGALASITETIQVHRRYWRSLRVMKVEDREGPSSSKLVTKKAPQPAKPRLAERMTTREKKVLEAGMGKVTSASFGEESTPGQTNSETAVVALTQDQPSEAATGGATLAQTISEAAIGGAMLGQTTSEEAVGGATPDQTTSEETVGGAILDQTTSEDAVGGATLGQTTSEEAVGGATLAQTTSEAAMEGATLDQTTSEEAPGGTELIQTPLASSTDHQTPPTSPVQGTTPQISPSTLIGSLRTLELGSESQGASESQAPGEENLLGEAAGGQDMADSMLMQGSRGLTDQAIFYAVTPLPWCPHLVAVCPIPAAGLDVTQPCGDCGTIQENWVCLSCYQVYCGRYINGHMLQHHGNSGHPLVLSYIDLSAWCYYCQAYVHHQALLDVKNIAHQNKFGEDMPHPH

Jurkat [8] = assay: Effect on phosphotyrosine expression in human Jurkat cells at IC50 measured after 48 hrs by Western blot analysis; format: functional, cell-based
Jurkat [9] = assay: Effect on phosphoserine expression in human Jurkat cells at IC50 measured after 48 hrs by Western blot analysis; format: functional, cell-based
NAMALVA [10] = assay: Induction of apoptosis in human NAMALVA cells assessed as viable cells at 0.5 times IC50 measured after 48 hrs by Annexin V-FITC/7AAD staining based flow cytometry (reference value: 90.4%); format: functional
[11] = target: T2, Histone deacetylase (Homo sapiens) (UniProt Q13547+O15379+Q9UBN7+Q92769+Q9UQL6+Q8WUI4+Q9BY41+Q96DB2+P56524+Q9UKV0+Q969S8); assay: Inhibition of HDAC in human Jurkat cells assessed as increase in gammaH2AX expression at IC50 measured after 48 hrs by Western blot analysis; format: cell-based
Jurkat [12] = assay: Induction of apoptosis in human Jurkat cells assessed as viable cells at 0.5 times IC50 measured after 48 hrs by Annexin V-FITC/7AAD staining based flow cytometry (reference value: 85.2%); format: functional
NAMALVA [13] = assay: Effect on phosphoserine expression in human NAMALVA cells at IC50 measured after 48 hrs by Western blot analysis; format: functional, cell-based
[14] = Selectivity index, ratio of IC50 for human HS5 cells to IC50 for human NAMALVA cells
NAMALVA [15] = assay: Induction of apoptosis in human NAMALVA cells assessed as late apoptotic cells at 0.5 times IC50 measured after 48 hrs by Annexin V-FITC/7AAD staining based flow cytometry (reference value: 3.52%); format: functional
NAMALVA [16] = assay: Induction of apoptosis in human NAMALVA cells assessed as necrotic cells at 0.5 times IC50 measured after 48 hrs by Annexin V-FITC/7AAD staining based flow cytometry (reference value: 1.05%); format: functional
[17] = Selectivity ratio of IC50 for human HCT-116 cells to IC50 for human Jurkat cells; format: functional
Jurkat [18] = assay: Cytotoxicity against human Jurkat cells assessed as reduction in cell proliferation at IC50 measured after 48 hrs by Ki-67 staining based fluorescence assay; format: functional
How it was run: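 Ki-67 stained per kit instructions; mean fluorescence intensity by flow cytometry, normalized to untreated cells; at least three independent experiments, ANOVA with Bonferroni post-test.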

Jurkat [19] = assay: Induction of apoptosis in human Jurkat cells assessed as late apoptotic cells at 0.5 times IC50 measured after 48 hrs by Annexin V-FITC/7AAD staining based flow cytometry (reference value: 6.77%); format: functional
Jurkat [20] = assay: Induction of apoptosis in human Jurkat cells assessed as early apoptotic cells at 0.5 times IC50 measured after 48 hrs by Annexin V-FITC/7AAD staining based flow cytometry (reference value: 6.05%); format: functional
[21] = target: T2, Histone deacetylase (Homo sapiens); assay: Inhibition of HDAC in human NAMALVA cells assessed as increase in gammaH2AX expression at IC50 measured after 48 hrs by Western blot analysis; format: cell-based
Jurkat [22] = assay: Induction of apoptosis in human Jurkat cells assessed as necrotic cells at 0.5 times IC50 measured after 48 hrs by Annexin V-FITC/7AAD staining based flow cytometry (reference value: 0.23%); format: functional
[23] = Selectivity index, ratio of IC50 for human HS5 cells to IC50 for human Jurkat cells
NAMALVA [24] = assay: Effect on phosphotyrosine expression in human NAMALVA cells at IC50 measured after 48 hrs by Western blot analysis; format: functional, cell-based
Jurkat [25] = assay: Cytotoxicity against human Jurkat cells assessed as reduction in cell viability MTT assay; format: functional, cell-based; conditions: time 24-72 hrs, TDE = time-dependent effect
How it was run: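 Jurkat cells (2 × 10^4/well) in RPMI with 10% FBS and 1% penicillin–streptomycin, exposed 24, 48 and 72 h to compound (0.0032–50 μM); 1% DMSO as negative control. MTT at 0.5 mg/mL final for 3 h, formazan dissolved in 0.1 N HCl/isopropanol. IC50 with 95% confidence intervals from sigmoidal nonlinear regression; mean ± SEM.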

[26] = target: T1, Protein deacetylase HDAC6 (Homo sapiens); assay: Inhibition of HDAC6 in human NAMALVA cells assessed as increase in acetylated alpha-tubulin expression at IC50 measured after 48 hrs by Western blot analysis; format: cell-based
NAMALVA [27] = assay: Induction of apoptosis in human NAMALVA cells assessed as early apoptotic cells at 0.5 times IC50 measured after 48 hrs by Annexin V-FITC/7AAD staining based flow cytometry (reference value: 5.07%); format: functional

O=C(CCc1ccc(NC(=O)Nc2ccccc2)cc1)NO
IC50 (MCF7): > 50000 nM | IC50 (NAMALVA [1]): 780 nM | IC50 (Jurkat [2]): 1590 nM | IC50 (HCT-116): 16200 nM

O=C(CCc1ccc(NC(=O)Nc2ccc([N+](=O)[O-])cc2)cc1)NO
IC50 (MCF7): > 50000 nM | IC50 (NAMALVA [1]): 2500 nM | IC50 (Jurkat [2]): 810 nM | IC50 (HCT-116): 6370 nM

COc1ccc(NC(=O)Nc2ccc(C(=O)NO)cc2)cc1
IC50 (MCF7): > 50000 nM | IC50 (NAMALVA [1]): 4790 nM | IC50 (Jurkat [2]): 8030 nM | IC50 (HCT-116): 22300 nM

COc1cccc2c1C(=O)c1c(O)c3c(c(O)c1C2=O)C[C@@](O)(C(=O)CO)C[C@@H]3O[C@H]1C[C@H](N)[C@H](O)[C@H](C)O1 [DOXORUBICIN]
IC50 [3]: 150 nM | IC50 (MCF7): 1900 nM | IC50 (NAMALVA [1]): 90 nM | IC50 (Jurkat [2]): 50 nM | IC50 (Jurkat [4]): 200 nM | IC50 (Jurkat [5]): 700 nM

COc1ccc(NC(=O)Nc2ccc(CCC(=O)NO)cc2)cc1
IC50 (MCF7): > 50000 nM | IC50 (NAMALVA [1]): 1990 nM | IC50 (Jurkat [2]): 2800 nM | IC50 (HCT-116): 31000 nM

O=C(Nc1ccc(C(=O)NO)cc1)Nc1ccc([N+](=O)[O-])cc1
IC50 (MCF7): > 50000 nM | IC50 (NAMALVA [1]): 13200 nM | IC50 (Jurkat [2]): 12600 nM | IC50 (HCT-116): 28400 nM

COc1ccc(NC(=O)Nc2ccc(/C=C/C(=O)NO)cc2)cc1
IC50 [3]: 3000 nM | Ratio IC50 [6]: 26 | inhibition [7]: Active | inhibition (Jurkat [8]): inactive | IC50 (MCF7): > 50000 nM | inhibition (Jurkat [9]): inactive | Activity (NAMALVA [10]): 82.9% | inhibition [11]: Active | Activity (Jurkat [12]): 82.2% | inhibition (NAMALVA [13]): inactive | IC50 (NAMALVA [1]): 460 nM | Ratio IC50 [14]: 7 | IC50 (Jurkat [2]): 110 nM | Activity (NAMALVA [15]): 5.42% | Activity (NAMALVA [16]): 1.46% | IC50 (HCT-116): 11900 nM | Ratio IC50 [17]: 108 | Activity (Jurkat [18]): Active | Activity (Jurkat [19]): 7.77% | Activity (Jurkat [20]): 9.66% | IC50 (Jurkat [4]): 700 nM | inhibition [21]: Active | Activity (Jurkat [22]): 0.39% | IC50 (Jurkat [5]): 1800 nM | Ratio IC50 [23]: 27 | inhibition (NAMALVA [24]): inactive | Activity (Jurkat [25]): Tde | inhibition [26]: Active | Activity (NAMALVA [27]): 10.2%

O=C(/C=C/c1ccc(NC(=O)Nc2ccccc2)cc1)NO
IC50 [3]: 1000 nM | Ratio IC50 [6]: 22 | inhibition [7]: Active | inhibition (Jurkat [8]): inactive | IC50 (MCF7): > 50000 nM | inhibition (Jurkat [9]): inactive | Activity (NAMALVA [10]): 81.4% | inhibition [11]: Active | Activity (Jurkat [12]): 87.4% | inhibition (NAMALVA [13]): inactive | IC50 (NAMALVA [1]): 300 nM | Ratio IC50 [14]: 3 | IC50 (Jurkat [2]): 160 nM | Activity (NAMALVA [15]): 5.2% | Activity (NAMALVA [16]): 1.05% | IC50 (HCT-116): 6490 nM | Ratio IC50 [17]: 41 | Activity (Jurkat [18]): Active | Activity (Jurkat [19]): 4.39% | Activity (Jurkat [20]): 7.03% | IC50 (Jurkat [4]): 1200 nM | inhibition [21]: Active | Activity (Jurkat [22]): 0.31% | IC50 (Jurkat [5]): 2700 nM | Ratio IC50 [23]: 6 | inhibition (NAMALVA [24]): inactive | Activity (Jurkat [25]): Tde | inhibition [26]: Active | Activity (NAMALVA [27]): 12.4%

O=C(Nc1ccccc1)Nc1ccc(C(=O)NO)cc1
IC50 (MCF7): > 50000 nM | IC50 (NAMALVA [1]): 530 nM | IC50 (Jurkat [2]): 2500 nM | IC50 (HCT-116): 14700 nM

Source: ChEMBL document CHEMBL4706706, “Structure-activity relationship and mechanistic studies for a series of cinnamyl hydroxamate histone deacetylase inhibitors” (Bioorg Med Chem, 2021)
